GRIN3A LBD mod = modulators (binders) of human NR3A ligand-binding domain. NR3A LBD differential scanning fluorimetry, Tm shift; 0% = protein alone, 100% = glycine-bound protein. Tm shift relative to glycine control, % at 25 µM. 2.5% of 340,000 active;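 active = melting temperature shift of at least 10% of the positive control shift, at one fixed dose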
WT yeast gro inh = growth inhibition of WT yeast, mitochondrial fusion screen; mitochondrial fusion phenotypic screen, WT strain; inhibition, % at 10 µM; AID 1362; 2.1% of 190,000 active; in the data active = inhibition above about 58%; tested in S. cerevisiae
Tb MetRS inh = blocks T. brucei methionyl-tRNA synthetase activity. purified T. brucei MetRS, ATP depletion, Kinase-Glo luminescence. inhibition, % at 11.9 µM. 0.4% of 360,000 active. AID 624268;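 active = inhibition above a per-plate cutoff of the control wells' mean inhibition plus 3 SD, cut at about 5.5% in these data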;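 note: 0% = DMSO wells median and 100% = median of wells with control inhibitor compound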
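Test system: purified T. brucei MetRS enzyme. Also added: ATP, methionine and E. coli bulk tRNA substrates. Compound: 11.9 µM single point. Schedule: 15 min enzyme-compound preincubation, 2 h reaction, 10 min detection, 25 °C. Signal: luciferase luminescence of residual ATP, Kinase-Glo. Evaluation: percent inhibition versus plate control medians. Controls: DMSO wells, low control.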
CHOP inhibitor = CHOP inhibition in unfolded protein response; inhibition, % at 10 µM; 3.8% of 220,000 active; CHO-K1 CHOP-promoter luciferase, tunicamycin-induced, 15-18 h;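 active = compounds that reduced the stress-induced luciferase reporter signal by more than about 70% of percent inhibition, limit read from the data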;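 note: 0% = tunicamycin plus vehicle and 100% = wells without tunicamycin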
MPTP inh = inhibitors of mitochondrial permeability transition pore; isolated mouse mitochondria, Ca2+ swelling absorbance, 30 min; AID 602449; inhibition, % at 10 µM; 1.4% of 360,000 active;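 active = inhibition of 50% or more, scaled per plate between neutral and stimulator controls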;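 note: 0% = DMSO wells given calcium and 100% = 1 mM EGTA wells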
EBV gp42 inh = blocks Epstein-Barr virus glycoprotein 42 binding. inhibition, % (tested at 21.74 µM). Q1HVG2. AID 1085. 0.42% of 220,000 active. Fluorescence polarization binding assay, mP read-out; in the data active = inhibition above about 50%
Target sequence (Q1HVG2 whole entry, looked up): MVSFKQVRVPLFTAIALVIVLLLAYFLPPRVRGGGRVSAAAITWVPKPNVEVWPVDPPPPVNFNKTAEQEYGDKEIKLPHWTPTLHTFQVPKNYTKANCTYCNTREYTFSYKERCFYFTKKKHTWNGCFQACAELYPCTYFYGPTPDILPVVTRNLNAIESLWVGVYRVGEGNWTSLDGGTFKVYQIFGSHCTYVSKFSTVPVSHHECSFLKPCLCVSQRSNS
Active calls of the source: *. The list is not random: actives were taken first. Their share in the collection is about 6.4%.

Screening CCOc1ccc(C(=O)NCC(=O)N2CCc3ccccc3C2)cc1OCC returned GRIN3A LBD mod -1, WT yeast gro inh -7, Tb MetRS inh -1, CHOP inhibitor 7, MPTP inh -3 and EBV gp42 inh -2.
`Cc1nc(CSc2ccc(Cl)cc2)cc(NCc2ccccc2)n1` gave GRIN3A LBD mod -20, WT yeast gro inh 54, Tb MetRS inh 4, CHOP inhibitor 91*, MPTP inh 0 and EBV gp42 inh -2.
`CSc1nnc(-c2ccccc2Cl)n1N` gave GRIN3A LBD mod -2, WT yeast gro inh -17, Tb MetRS inh -1, CHOP inhibitor -18, MPTP inh 1 and EBV gp42 inh -16.
Screening O=C(Nc1ccc(Cl)c(Cl)c1)c1ccc(Cl)c(Cl)c1 returned GRIN3A LBD mod 42*, Tb MetRS inh 0, CHOP inhibitor 6, MPTP inh 23 and EBV gp42 inh 5.
`CC(NC(=O)c1ccccc1Cl)c1nnc(SCC(=O)Nc2ccc(C(=O)O)cc2)n1C` (stereo not given) gave GRIN3A LBD mod 16*, WT yeast gro inh -13, Tb MetRS inh 0, CHOP inhibitor 6, MPTP inh -3 and EBV gp42 inh -12.
Clc1ccc(Cc2ccc(Cl)nn2)c(Cl)c1 was read as GRIN3A LBD mod 1, WT yeast gro inh -11, Tb MetRS inh 0, CHOP inhibitor 28, MPTP inh 3 and EBV gp42 inh -9.
O=C(CCC(=O)Nc1ccc(Br)cc1)N/N=C/c1ccccc1O was read as GRIN3A LBD mod -14, Tb MetRS inh 1 and MPTP inh 2.
For O=C(Nc1ccccc1)Nc1nnc(-c2cccs2)s1 the results were GRIN3A LBD mod 22*, WT yeast gro inh 4, Tb MetRS inh 2, CHOP inhibitor -23, MPTP inh 23 and EBV gp42 inh -3.
Screening CCn1c2ccc(OC)cc2c2nc3ccccc3nc21 returned GRIN3A LBD mod 3, WT yeast gro inh -7, CHOP inhibitor 39 and EBV gp42 inh -16.
`Cn1nc(-c2ccccc2)cc1NC(=O)c1ccccc1` gave GRIN3A LBD mod -1, Tb MetRS inh 0 and MPTP inh 0.
For Cc1noc(NS(=O)(=O)c2ccc(NC(=O)c3cc(F)c(F)c(F)c3F)cc2)c1C the results were GRIN3A LBD mod 92*, Tb MetRS inh 0 and MPTP inh 0.
Screening CNC(=S)Nn1cnc2ccccc21 returned GRIN3A LBD mod -3, Tb MetRS inh -1, CHOP inhibitor 7, MPTP inh -1 and EBV gp42 inh -22.
For c1ccc2c(c1)ncn2CCOCCOCCn1cnc2ccccc21 the results were GRIN3A LBD mod -2, WT yeast gro inh -8, Tb MetRS inh 0, CHOP inhibitor -4, MPTP inh -2 and EBV gp42 inh -18.
`O=C(NC(=S)Nn1cnc2c(cnn2-c2ccccc2)c1=O)c1ccc(Oc2ccccc2)cc1` gave GRIN3A LBD mod 4, WT yeast gro inh 22, Tb MetRS inh 0, CHOP inhibitor 73*, MPTP inh 6 and EBV gp42 inh -6.
`O=[N+]([O-])c1cc2cccnc2c2ncccc12` gave GRIN3A LBD mod 0, Tb MetRS inh -1, CHOP inhibitor 10, MPTP inh 0 and EBV gp42 inh -8.
`CCCSc1nc(C)c(C(C)=O)cc1C#N` gave GRIN3A LBD mod 0, WT yeast gro inh 14, Tb MetRS inh 0, CHOP inhibitor 70*, MPTP inh 0 and EBV gp42 inh -10.
For Cc1csc2nc3cc(C(N)=O)ccc3c(=O)n12 the results were GRIN3A LBD mod -5, Tb MetRS inh 0, CHOP inhibitor -19, MPTP inh -1 and EBV gp42 inh -16.
CC1CCN(S(=O)(=O)c2ccc(N/N=C(/C#N)C(N)=O)cc2)CC1 was read as GRIN3A LBD mod -3, WT yeast gro inh 78*, Tb MetRS inh -1, CHOP inhibitor 16, MPTP inh -4 and EBV gp42 inh -4.
`CC(=O)Nc1ccc(C(=O)NCCc2ccccc2)cc1` gave GRIN3A LBD mod 16*, WT yeast gro inh 7, Tb MetRS inh -1, CHOP inhibitor 10, MPTP inh 0 and EBV gp42 inh -3.
`COc1ccc(CN2CCN(C(=O)CCC(=O)Nc3nnc(C(F)(F)F)s3)CC2)cc1F` gave GRIN3A LBD mod 3, Tb MetRS inh 0 and MPTP inh 2.

High-throughput results from PubChem BioAssay.
